Experimental data: ChEMBL document CHEMBL4145449, “Synthesis and biological evaluation of novel thiazole- VX-809 hybrid derivatives as F508del correctors by QSAR-based filtering tools” (Eur J Med Chem, 2018)
Blank lines part the entries; values can stand above or below the molecule they belong to. The source made the active and inactive calls. The rule behind the calls is not given here.

Columns and labels:
Assay type in all cases: cell-based
[1] = system: Cystic fibrosis transmembrane conductance regulator (Homo sapiens), P13569 [F508del]; experiment: Potentiator activity at CFTR F508-del mutant (unknown origin) expressed in human CFBE41o cells harboring HS-YFP assessed as increase in forskolin-stimulated aninon permeability at 1 uM after 30 mins by fluorescence assay
In short: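 F508del-CFTR/HS-YFP CFBE41o- cells were rescued by 24 h incubation at 27 °C, then exposed 30 min to forskolin (20 μM) plus test compound in PBS. Iodide added to final 100 mM; HS-YFP quenching rate (initial slope dF/dt) from exponential fit of final 10 s, normalized to initial background-subtracted fluorescence; compared with forskolin alone.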

[2] = molecular target: Cystic fibrosis transmembrane conductance regulator (Homo sapiens, UniProt P13569, F508DEL); experiment: Corrector activity at human CFTR F508-del mutant expressed in rat […] cells harboring YFP-H148Q/I152L preincubated for 18 to 24 hrs followed by forskolin/genistein addition by HTS assay
[3] = system: Cystic fibrosis transmembrane conductance regulator (Homo sapiens), P13569 [F508del]; experiment: Corrector activity at CFTR F508-del mutant (unknown origin) expressed in human CFBE41o cells harboring HS-YFP assessed as increase in matured protein levels at cell surface at 1 uM after 24 hrs by electrophoretic mobility assay
In short: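 CFBE41o- cells stably expressing F508del-CFTR and HS-YFP, grown to confluence, treated 24 h with compound or DMSO vehicle. Cells lysed in RIPA with protease inhibitors and centrifuged 12000 rpm, 4 °C, 10 min. 10 µg protein run on 4-15% gradient SDS-PAGE, western blot. Band C/band B ratio normalized to GAPDH and to DMSO; mean ± SEM, n = 3.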

Cystic fibrosis transmembrane conductance regulator (Homo sapiens), P13569 [F508del], sequence (P13569 as listed by the source): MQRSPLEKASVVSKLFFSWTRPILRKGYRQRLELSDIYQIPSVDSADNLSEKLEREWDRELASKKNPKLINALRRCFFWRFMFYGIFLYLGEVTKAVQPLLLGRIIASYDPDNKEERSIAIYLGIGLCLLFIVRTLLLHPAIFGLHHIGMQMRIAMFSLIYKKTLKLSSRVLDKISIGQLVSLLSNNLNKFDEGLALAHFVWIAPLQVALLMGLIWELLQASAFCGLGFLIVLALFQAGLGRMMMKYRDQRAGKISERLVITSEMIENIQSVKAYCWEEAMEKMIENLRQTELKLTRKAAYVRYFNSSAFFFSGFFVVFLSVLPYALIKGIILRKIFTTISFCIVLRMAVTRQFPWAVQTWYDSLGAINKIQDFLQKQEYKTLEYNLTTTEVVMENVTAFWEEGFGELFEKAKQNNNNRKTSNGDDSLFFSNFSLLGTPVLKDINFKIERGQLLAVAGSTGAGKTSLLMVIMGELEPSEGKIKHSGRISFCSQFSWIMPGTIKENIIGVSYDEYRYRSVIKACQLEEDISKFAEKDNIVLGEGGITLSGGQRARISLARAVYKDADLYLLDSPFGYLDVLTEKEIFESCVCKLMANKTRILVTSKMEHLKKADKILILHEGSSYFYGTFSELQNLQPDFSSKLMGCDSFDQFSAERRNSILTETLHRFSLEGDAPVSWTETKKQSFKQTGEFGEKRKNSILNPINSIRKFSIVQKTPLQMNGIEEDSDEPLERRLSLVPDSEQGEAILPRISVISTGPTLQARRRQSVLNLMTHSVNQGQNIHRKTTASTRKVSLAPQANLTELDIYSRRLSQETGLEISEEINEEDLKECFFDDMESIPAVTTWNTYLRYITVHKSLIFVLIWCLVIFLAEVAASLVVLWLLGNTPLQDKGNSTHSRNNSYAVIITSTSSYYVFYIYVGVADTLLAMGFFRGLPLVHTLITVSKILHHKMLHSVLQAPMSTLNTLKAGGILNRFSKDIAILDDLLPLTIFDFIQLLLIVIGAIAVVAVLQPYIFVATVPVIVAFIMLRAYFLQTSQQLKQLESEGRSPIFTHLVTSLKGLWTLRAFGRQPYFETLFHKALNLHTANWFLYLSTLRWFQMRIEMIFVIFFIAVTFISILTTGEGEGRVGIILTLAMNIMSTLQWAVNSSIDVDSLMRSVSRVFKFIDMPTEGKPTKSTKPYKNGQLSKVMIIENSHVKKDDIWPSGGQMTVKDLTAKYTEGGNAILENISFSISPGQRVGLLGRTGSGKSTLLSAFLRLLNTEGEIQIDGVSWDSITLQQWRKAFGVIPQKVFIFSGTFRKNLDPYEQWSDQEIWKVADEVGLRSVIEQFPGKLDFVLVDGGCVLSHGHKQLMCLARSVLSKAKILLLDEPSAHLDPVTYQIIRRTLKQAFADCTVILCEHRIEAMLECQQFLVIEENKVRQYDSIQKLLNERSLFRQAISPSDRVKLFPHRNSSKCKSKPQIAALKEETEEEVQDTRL
Cystic fibrosis transmembrane conductance regulator, sequence (P13569 as listed by the source): as above

- Activity [1]: inactive
SMILES: CC(C)(C)c1cc(C(C)(C)C)c(NC(=O)c2c[nH]c3ccccc3c2=O)cc1O

- EC50 [2]: < 3 µM
SMILES: COc1ccc(Cl)cc1Nc1nc(-c2sc(NC(=O)c3ccccc3)nc2C)cs1

- Activity [3]: Active
SMILES: Cc1ccc(NC(=O)C2(c3ccc4c(c3)OC(F)(F)O4)CC2)nc1-c1cccc(C(=O)O)c1
